# According to ChEMBL document CHEMBL4689842, “EUbOPEN Chemogenomics Library wave 1” (2021):
# System: Fibroblast
# Experiment: Multiplex assay against human fibroblast
# Type: toxicity, cell-based
# Summary of the method: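 Four dyes were applied at seeding to live cells: Hoechst33342, BioTracker Green Microtubule Cytoskeleton Dye, MitoTracker Red and Annexin V Alexa Fluor 680. Imaging after compound addition used a CQ1 microscope at 37°C and 5% CO2. CellPathfinder machine-learning gating then sorted cells into Hoechst high-intensity objects or normal cells, normal cells into healthy, pyknosed or fragmented nuclei, and pyknosed cells into mitotic or apoptotic, with tubulin, mitochondrial-mass and membrane-permeability phenotypes given as per cents of healthy-nucleus cells.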
# [1] = 12 h, 1 µM, compound concentration 1 uM, replicate 1
# [2] = 12 h, 1 µM, compound concentration 1 uM, replicate 2
# [3] = 12 h, 10 µM, compound concentration 10 uM, replicate 1
# [4] = 12 h, 10 µM, compound concentration 10 uM, replicate 2
# [5] = 24 h, 1 µM, compound concentration 1 uM, replicate 1
# [6] = 24 h, 1 µM, compound concentration 1 uM, replicate 2
# [7] = 24 h, 10 µM, compound concentration 10 uM, replicate 1
# [8] = 24 h, 10 µM, compound concentration 10 uM, replicate 2
# [9] = 48 h, 1 µM, compound concentration 1 uM, replicate 1
# [10] = 48 h, 1 µM, compound concentration 1 uM, replicate 2
# [11] = 48 h, 10 µM, compound concentration 10 uM, replicate 1
# [12] = 48 h, 10 µM, compound concentration 10 uM, replicate 2
compound,measurement,setting,value
C[C@]12CC[C@@H]3c4ccc(O)cc4CC[C@H]3[C@@H]1CC[C@@H]2O [ESTRADIOL],Population Apoptotic (%),[1],73%
same,Population Fragmented Nuclei (%),[1],30%
same,Population Healthy Nuclei (%),[1],50%
same,Population Hoechst High Intensity Objects (%),[1],21%
same,Population Membrane Permeable-Phenotype (%),[1],20%
same,Population Mitochondria Different-Phenotype (%),[1],9%
same,Population Mitotic Cells (%),[1],26%
same,Population Normal (%),[1],78%
same,Population Pyknosed Nuclei (%),[1],18%
same,Population Tubulin-Different-Phenotype (%),[1],46%
same,Population Apoptotic (%),[2],50%
same,Population Fragmented Nuclei (%),[2],8%
same,Population Healthy Nuclei (%),[2],86%
same,Population Hoechst High Intensity Objects (%),[2],5%
same,Population Membrane Permeable-Phenotype (%),[2],4%
same,Population Mitochondria Different-Phenotype (%),[2],8%
same,Population Mitotic Cells (%),[2],50%
same,Population Normal (%),[2],94%
same,Population Pyknosed Nuclei (%),[2],5%
same,Population Tubulin-Different-Phenotype (%),[2],14%
same,Population Apoptotic (%),[3],75%
same,Population Fragmented Nuclei (%),[3],24%
same,Population Healthy Nuclei (%),[3],57%
same,Population Hoechst High Intensity Objects (%),[3],14%
same,Population Membrane Permeable-Phenotype (%),[3],20%
same,Population Mitochondria Different-Phenotype (%),[3],7%
same,Population Mitotic Cells (%),[3],25%
same,Population Normal (%),[3],85%
same,Population Pyknosed Nuclei (%),[3],18%
same,Population Tubulin-Different-Phenotype (%),[3],33%
same,Population Apoptotic (%),[4],25%
same,Population Fragmented Nuclei (%),[4],9%
same,Population Healthy Nuclei (%),[4],77%
same,Population Hoechst High Intensity Objects (%),[4],8%
same,Population Membrane Permeable-Phenotype (%),[4],4%
same,Population Mitochondria Different-Phenotype (%),[4],12%
same,Population Mitotic Cells (%),[4],75%
same,Population Normal (%),[4],91%
same,Population Pyknosed Nuclei (%),[4],12%
same,Population Tubulin-Different-Phenotype (%),[4],25%
same,Population Apoptotic (%),[5],45%
same,Population Fragmented Nuclei (%),[5],33%
same,Population Healthy Nuclei (%),[5],50%
same,Population Hoechst High Intensity Objects (%),[5],18%
same,Population Membrane Permeable-Phenotype (%),[5],29%
same,Population Mitochondria Different-Phenotype (%),[5],3%
same,Population Mitotic Cells (%),[5],55%
same,Population Normal (%),[5],82%
same,Population Pyknosed Nuclei (%),[5],16%
same,Population Tubulin-Different-Phenotype (%),[5],43%
same,Population Apoptotic (%),[6],50%
same,Population Fragmented Nuclei (%),[6],4%
same,Population Healthy Nuclei (%),[6],89%
same,Population Hoechst High Intensity Objects (%),[6],3%
same,Population Membrane Permeable-Phenotype (%),[6],4%
same,Population Mitochondria Different-Phenotype (%),[6],9%
same,Population Mitotic Cells (%),[6],50%
same,Population Normal (%),[6],96%
same,Population Pyknosed Nuclei (%),[6],6%
same,Population Tubulin-Different-Phenotype (%),[6],14%
same,Population Apoptotic (%),[7],73%
same,Population Fragmented Nuclei (%),[7],22%
same,Population Healthy Nuclei (%),[7],60%
same,Population Hoechst High Intensity Objects (%),[7],11%
same,Population Membrane Permeable-Phenotype (%),[7],29%
same,Population Mitochondria Different-Phenotype (%),[7],9%
same,Population Mitotic Cells (%),[7],26%
same,Population Normal (%),[7],88%
same,Population Pyknosed Nuclei (%),[7],17%
same,Population Tubulin-Different-Phenotype (%),[7],35%
same,Population Apoptotic (%),[8],30%
same,Population Fragmented Nuclei (%),[8],18%
same,Population Healthy Nuclei (%),[8],68%
same,Population Hoechst High Intensity Objects (%),[8],3%
same,Population Membrane Permeable-Phenotype (%),[8],5%
same,Population Mitochondria Different-Phenotype (%),[8],11%
same,Population Mitotic Cells (%),[8],70%
same,Population Normal (%),[8],96%
same,Population Pyknosed Nuclei (%),[8],13%
same,Population Tubulin-Different-Phenotype (%),[8],43%
same,Population Apoptotic (%),[9],83%
same,Population Fragmented Nuclei (%),[9],42%
same,Population Healthy Nuclei (%),[9],51%
same,Population Hoechst High Intensity Objects (%),[9],24%
same,Population Membrane Permeable-Phenotype (%),[9],26%
same,Population Mitochondria Different-Phenotype (%),[9],0%
same,Population Mitotic Cells (%),[9],16%
same,Population Normal (%),[9],75%
same,Population Pyknosed Nuclei (%),[9],5%
same,Population Tubulin-Different-Phenotype (%),[9],42%
same,Population Apoptotic (%),[10],0%
same,Population Fragmented Nuclei (%),[10],24%
same,Population Healthy Nuclei (%),[10],74%
same,Population Hoechst High Intensity Objects (%),[10],14%
same,Population Membrane Permeable-Phenotype (%),[10],8%
same,Population Mitotic Cells (%),[10],100%
same,Population Normal (%),[10],85%
same,Population Pyknosed Nuclei (%),[10],1%
same,Population Tubulin-Different-Phenotype (%),[10],26%
same,Population Apoptotic (%),[11],66%
same,Population Fragmented Nuclei (%),[11],36%
same,Population Healthy Nuclei (%),[11],58%
same,Population Hoechst High Intensity Objects (%),[11],13%
same,Population Membrane Permeable-Phenotype (%),[11],11%
same,Population Mitochondria Different-Phenotype (%),[11],3%
same,Population Mitotic Cells (%),[11],33%
same,Population Normal (%),[11],86%
same,Population Pyknosed Nuclei (%),[11],5%
same,Population Tubulin-Different-Phenotype (%),[11],17%
same,Population Apoptotic (%),[12],0%
same,Population Fragmented Nuclei (%),[12],32%
same,Population Healthy Nuclei (%),[12],65%
same,Population Hoechst High Intensity Objects (%),[12],2%
same,Population Membrane Permeable-Phenotype (%),[12],16%
same,Population Mitochondria Different-Phenotype (%),[12],1%
same,Population Mitotic Cells (%),[12],100%
same,Population Normal (%),[12],97%
same,Population Pyknosed Nuclei (%),[12],2%
same,Population Tubulin-Different-Phenotype (%),[12],41%
